Measured values as given in ChEMBL document CHEMBL4130623, “Discovery of Highly Potent Pinanamine-Based Inhibitors against Amantadine- and Oseltamivir-Resistant Influenza A Viruses” (J Med Chem, 2018).
Calls of active or inactive are those of the source. The rule behind the calls is not given here.

Key:
[1] = test system: Influenza A virus (A/Puerto Rico/8/1934(H1N1)); experiment: Antiviral activity against Influenza A virus (A/PR/8/34 (H1N1)(NA-H274Y)) infected in MDCK cells assessed as reduction in virus-induced cytopathic effect after 48 hrs by microscopic analysis; type: functional, organism-based
Procedure, shortened: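 MDCK monolayers (5×10^4 cells/well, grown 24 h) were rinsed twice, infected with 100 TCID50 virus for 2 h at 37 °C in 5% CO2, and the inoculum was removed. Two-fold serial compound dilutions in DMEM with 1.5 µg/mL trypsin were added and incubated 48 h at 34 °C. CPE percentage was scored by microscope and EC50 fitted by non-linear regression.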

[2] = test system: Matrix protein 2 (Influenza A virus (A/Udorn/307/1972(H3N2))), P0DOF8 [S31N]; experiment: Inhibition of Influenza A virus AM2 S31N mutant expressed in Xenopus laevis frog oocytes assessed as maximum reduction in channel current at 100 uM at pH 5.5 after 2 mins by TEVC assay; type: cell-based
Procedure, shortened: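 Xenopus laevis oocytes were microinjected with RNA expressing A/M2 S31N. Compound was applied for 2 min at pH 5.5 and the percentage inhibition of M2 current was recorded by two-electrode voltage clamp. Each measurement was repeated twice with different cells.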

Structure (SMILES) | EC50 [1] | inhibition [2]
C[C@@H]1C2CC(C[C@H]1NCc1sccc1C1CC1)C2(C)C (single isomer, unassigned) | 6.85 µM | inactive
NC12CC3CC(CC(C3)C1)C2 [AMANTADINE] | > 100 µM | 
CCOC(=O)C1=C[C@@H](OC(CC)CC)[C@H](NC(C)=O)[C@@H](N)C1 [OSELTAMIVIR] | > 10 µM | 
